Drawing on ChEMBL document CHEMBL1145425, “Antitumor agents 259. Design, syntheses, and structure-activity relationship study of desmosdumotin C analogs” (2007), this text covers EC50 for 12 compounds.

≈ marks a conversion by molar mass, not a printed value.

Holding throughout (type): functional
One test deals with 1A9. Nature of the test: Cytotoxicity against human 1A9 cells. As to conditions: read-out: ED50 (the source's name). In a few lines:
(§1)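 Sulforhodamine B growth assay. Lines kept in RPMI-1640 with 25 mM HEPES, 0.25% sodium bicarbonate, 10% FBS and kanamycin. Trypsinized cells seeded at 1500–7500 per well, with compound added from DMSO-diluted stock. After 3 days, attached cells fixed with cold 50% TCA, stained with 0.4% SRB, dye solubilized, absorbance read at 562 nm. ED50 is 50% growth reduction, averaged over at least three independent determinations.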

The subject of another test is PC-3. Nature of the test: Cytotoxicity against human PC3 cells. As to conditions: read-out: ED50 (the source's name). In a few lines:
as §1

The test system of another test is A-431. Nature of the test: Cytotoxicity against human A431 cells. As to conditions: read-out: ED50 (the source's name). In a few lines:
as §1

Another test deals with HCT-8. Nature of the test: Cytotoxicity against human HCT8 cells. The conditions noted are these: read-out: ED50 (the source's name). Summed up: as §1
In test [1] the test system is KB. Nature of the test: Cytotoxicity against human vincristine-resistant KB cells. The conditions noted are these: read-out: ED50 (the source's name). Summed up:
as §1

Test [2] deals with KB. As to the kind of experiment: Cytotoxicity against human KB cells. The conditions noted are these: read-out: ED50 (the source's name). In a few lines: as §1
The subject of a further test is A549. Nature of the test: Cytotoxicity against human A549 cells. The conditions noted are these: read-out: ED50 (the source's name). Summed up:
as §1

Test [3] has as its system HUVEC. As to the kind of experiment: Antiangiogenesis activity against HUVEC. The conditions noted are these: Homo sapiens, read-out: ED50 (the source's name). In a few lines:
(§2)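 HUVEC seeded at 1.5×10^3 per well in EGM-2; after 24 h (day zero) compound added in EGM-2 at 2× the desired concentration. Day-zero plate stained with crystal violet. Remaining plates kept 72 h at 37 °C, then stained with 0.5% crystal violet in 20% MeOH. Dye eluted with 1:1 EtOH:0.1 M sodium citrate and read at 540 nm. Run per the NCI Angiogenesis Resource Center protocol.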

Test [4] has as its system HUVEC. As to the kind of experiment: Cytotoxicity against HUVEC. The conditions noted are these: Homo sapiens, read-out: ED50 (the source's name). Summed up:
as §2

With `CCCC1=C(OC)C(CCC)(CCC)C(=O)/C(=C(O)\C=C\c2ccc(Br)cc2)C1=O`, the EC50 was found to be 0.9 µg/mL (≈ 1.89 µM) with 1A9; 2.3 µg/mL (≈ 4.84 µM) in the test with PC-3; 1.2 µg/mL (≈ 2.52 µM) in the test with A-431; 1.3 µg/mL (≈ 2.73 µM) in the test on HCT-8; 0.9 µg/mL (≈ 1.89 µM) with KB [1]; 0.9 µg/mL (≈ 1.89 µM) in the test with KB [2]. Moreover, in the test on A549, the EC50 amounted to 1 µg/mL (≈ 2.1 µM).
Turning to `CCCC1=C(OC)C(CCC)(CCC)C(=O)/C(=C(O)\C=C\c2ccccc2)C1=O`, the EC50 was 1.5 µg/mL (≈ 3.78 µM) in the test with 1A9; 3.3 µg/mL (≈ 8.32 µM) with PC-3; 1.9 µg/mL (≈ 4.79 µM) in the test on A-431; 1.4 µg/mL (≈ 3.53 µM) in the test with HCT-8; 0.8 µg/mL (≈ 2.02 µM) with KB [1]; 0.6 µg/mL (≈ 1.51 µM) in the test with KB [2]. Moreover, the EC50 with A549 is 1.4 µg/mL (≈ 3.53 µM).
Take `CC1(C)C(=O)C(C(=O)/C=C/c2ccccc2)=C(O)C(C)(C)C1=O`: the EC50 in the test on 1A9 is 4.6 µg/mL (≈ 14.7 µM); in the test on HUVEC [3], below 4 µg/mL; in the test on PC-3, 11.1 µg/mL (≈ 35.5 µM); with A-431, 10.5 µg/mL (≈ 33.6 µM); in the test with HCT-8, 5 µg/mL (≈ 16 µM); with KB [1], 3.8 µg/mL (≈ 12.2 µM). Further, the EC50 in the test with KB [2] was 7.3 µg/mL (≈ 23.4 µM); in the test with A549, above 5 µg/mL; in the test with HUVEC [4], 2 µg/mL (≈ 6.4 µM).
In the case of `COC1=C(C)C(=O)/C(=C(O)/C=C/c2ccc(Br)cc2)C(=O)C1(C)C`, the EC50 in the test with 1A9 was 1.1 µg/mL (≈ 2.81 µM); in the test on HUVEC [3], below 4 µg/mL; in the test on PC-3, 17.7 µg/mL (≈ 45.2 µM); with A-431 it was 9 µg/mL (≈ 23 µM); in the test with HCT-8, 7.4 µg/mL (≈ 18.9 µM); with KB [1], 1.9 µg/mL (≈ 4.86 µM). Further, the EC50 was found to be 1.7 µg/mL (≈ 4.34 µM) with KB [2], 1.4 µg/mL (≈ 3.58 µM) in the test with A549 and 3.6 µg/mL (≈ 9.2 µM) in the test on HUVEC [4].
Take `COC1=C(C)C(=O)/C(=C(O)/C=C/c2ccc(OC)cc2)C(=O)C1(C)C`: the EC50 in the test with 1A9 was 2.8 µg/mL (≈ 8.18 µM); in the test with HUVEC [3], below 4 µg/mL; in the test with PC-3 it was 18.2 µg/mL (≈ 53.2 µM); in the test on A-431, 9.2 µg/mL (≈ 26.9 µM); with HCT-8, 5.6 µg/mL (≈ 16.4 µM); in the test with KB [1], 2.9 µg/mL (≈ 8.47 µM). For the same compound, the results for the EC50 in the test with KB [2], with A549 and in the test on HUVEC [4] were 3.6 µg/mL (≈ 10.5 µM), 3 µg/mL (≈ 8.76 µM) and 2.5 µg/mL (≈ 7.3 µM), respectively.
Regarding `COC1=C(C)C(=O)/C(=C(O)/C=C/c2ccccc2OC)C(=O)C1(C)C`, the EC50 with 1A9 was 2.5 µg/mL (≈ 7.3 µM); with HUVEC [3] it was below 4 µg/mL; in the test with PC-3 it was 15.6 µg/mL (≈ 45.6 µM); with A-431, 6.6 µg/mL (≈ 19.3 µM); with HCT-8, 4.1 µg/mL (≈ 12 µM); in the test with KB [1] it was 2.8 µg/mL (≈ 8.18 µM). The figures for the EC50 in the test with KB [2], in the test on A549 and with HUVEC [4] were 3.3 µg/mL (≈ 9.64 µM), 2.4 µg/mL (≈ 7.01 µM) and 1.7 µg/mL (≈ 4.97 µM), respectively.
`COC1=C(C)C(=O)/C(=C(O)/C=C/c2ccc(F)cc2)C(=O)C1(C)C`: the EC50 with HUVEC [3] was below 4 µg/mL; in the test on PC-3, 7.2 µg/mL (≈ 21.8 µM); in the test with A-431, 4.1 µg/mL (≈ 12.4 µM); with HCT-8, 3.6 µg/mL (≈ 10.9 µM); in the test with KB [1], 2.7 µg/mL (≈ 8.17 µM); in the test on KB [2], 3.7 µg/mL (≈ 11.2 µM). Besides, the EC50 with A549 worked out at 3.3 µg/mL (≈ 9.99 µM); with HUVEC [4], 2 µg/mL (≈ 6.05 µM).
Consider `COC1=C(C)C(=O)/C(=C(O)/C=C/c2ccc(C)cc2)C(=O)C1(C)C`, for which the EC50 in the test on HUVEC [3] was below 4 µg/mL; with PC-3 it was 8.2 µg/mL (≈ 25.1 µM); in the test on A-431, 5.1 µg/mL (≈ 15.6 µM); with HCT-8, 4.1 µg/mL (≈ 12.6 µM); in the test with KB [1], 1.9 µg/mL (≈ 5.82 µM); in the test with KB [2] it was 3.9 µg/mL (≈ 11.9 µM). In addition, the figures for the EC50 in the test on A549 and in the test with HUVEC [4] were 4.3 µg/mL (≈ 13.2 µM) and 2.4 µg/mL (≈ 7.35 µM), respectively.
As to `COC1=C(C)C(=O)/C(=C(O)/C=C/c2c(C)cccc2C)C(=O)C1(C)C`, the EC50 is below 4 µg/mL with HUVEC [3]; 17.1 µg/mL (≈ 50.2 µM) with PC-3; 10.1 µg/mL (≈ 29.7 µM) in the test with A-431; 7.8 µg/mL (≈ 22.9 µM) in the test on HCT-8; 2.1 µg/mL (≈ 6.17 µM) in the test on KB [1]; 7.1 µg/mL (≈ 20.9 µM) in the test on KB [2]. Further, the EC50 in the test on A549 was found to be 8.3 µg/mL (≈ 24.4 µM); in the test with HUVEC [4] it was 3 µg/mL (≈ 8.81 µM).
In the case of `COC1=C(C)C(=O)/C(=C(O)/C=C/c2cc(C)cc(C)c2)C(=O)C1(C)C`, the EC50 is below 4 µg/mL with HUVEC [3]; 8.8 µg/mL (≈ 25.9 µM) with PC-3; 4 µg/mL (≈ 11.8 µM) with A-431; 2.9 µg/mL (≈ 8.52 µM) with HCT-8; 1.6 µg/mL (≈ 4.7 µM) in the test on KB [1]; 3.1 µg/mL (≈ 9.11 µM) with KB [2]. For the same compound, the EC50 with A549 turned out to be 4.3 µg/mL (≈ 12.6 µM); with HUVEC [4], 2.5 µg/mL (≈ 7.34 µM).
Regarding `C=Cc1ccccc1/C=C/C(O)=C1/C(=O)C(C)=C(OC)C(C)(C)C1=O`, the EC50 in the test with HUVEC [3] worked out at 1.1 µg/mL (≈ 3.25 µM); with PC-3, 4.6 µg/mL (≈ 13.6 µM); with A-431, 2.6 µg/mL (≈ 7.68 µM); in the test on HCT-8, 2.1 µg/mL (≈ 6.21 µM); in the test on KB [1] it was 1.1 µg/mL (≈ 3.25 µM); in the test on KB [2], 1.9 µg/mL (≈ 5.61 µM). The EC50 in the test on A549 is 2.2 µg/mL (≈ 6.5 µM); in the test on HUVEC [4] it was 1.1 µg/mL (≈ 3.25 µM).
In the case of `COC1=C(C)C(=O)/C(=C(O)/C=C/c2ccco2)C(=O)C1(C)C`, the EC50 with 1A9 was 7.9 µg/mL (≈ 26.1 µM); in the test with HUVEC [3], below 4 µg/mL; in the test on PC-3, 20.6 µg/mL (≈ 68.1 µM); with A-431, 14.7 µg/mL (≈ 48.6 µM); in the test with HCT-8, 17.5 µg/mL (≈ 57.9 µM); in the test on KB [1], 8.8 µg/mL (≈ 29.1 µM). In addition, the EC50 in the test on KB [2] came out at 9.9 µg/mL (≈ 32.7 µM); with A549 it was 10 µg/mL (≈ 33.1 µM); with HUVEC [4], 2.4 µg/mL (≈ 7.94 µM).
